Data published in ChEMBL document CHEMBL1795332, “Renin inhibitors for the treatment of hypertension: design and optimization of a novel series of pyridone-substituted piperidines” (Bioorg Med Chem Lett, 2011).

Assays:
[1] = target: Voltage-gated inwardly rectifying potassium channel KCNH2 (Homo sapiens, UniProt Q12809); test: Inhibition of human ERG
CYP3A4 [2] = target: T1, CYP3A4 (Homo sapiens, UniProt P08684); test: Reversible inhibition of CYP3A4 assessed as conversion of testosterone to 6-beta-hydroxytestosterone at 10 uM relative to control; assay type: ADME; conditions: probe testosterone
CYP3A4 [3] = target: T1, CYP3A4; test: Time dependent inhibition of CYP3A4 assessed as conversion of testosterone to 6-beta-hydroxytestosterone at 10 uM relative to control; assay type: ADME; conditions: probe testosterone
Procedure, shortened: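 Rate of CYP3A4 conversion of testosterone (250 μM) to 6-β-hydroxytestosterone measured before and after a 30 min incubation with compound at 10 μM (in DMSO). Difference expressed as % loss.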

[4] = Oral bioavailability in Sprague-Dawley rat at 20 mg/kg; assay type: ADME, organism-based; conditions: in vivo
Renin [5] = target: T2, Renin (Homo sapiens, UniProt P00797); test: Inhibition of human recombinant renin using Q-FRET substrate after 3 hrs by fluorescence assay
T2 sequence (P00797 whole entry): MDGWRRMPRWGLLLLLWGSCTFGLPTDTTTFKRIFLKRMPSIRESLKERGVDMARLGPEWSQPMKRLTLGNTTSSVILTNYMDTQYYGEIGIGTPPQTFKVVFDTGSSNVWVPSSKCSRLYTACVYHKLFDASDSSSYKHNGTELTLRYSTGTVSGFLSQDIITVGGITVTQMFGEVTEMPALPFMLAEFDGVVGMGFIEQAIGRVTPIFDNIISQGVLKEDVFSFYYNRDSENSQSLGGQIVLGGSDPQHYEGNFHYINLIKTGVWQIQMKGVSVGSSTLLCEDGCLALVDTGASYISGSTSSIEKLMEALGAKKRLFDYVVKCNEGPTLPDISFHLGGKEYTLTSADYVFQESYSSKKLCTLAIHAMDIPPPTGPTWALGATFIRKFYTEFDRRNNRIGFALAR

Renin [6] = target: T2, Renin; test: Inhibition of renin in human plasma using Q-FRET substrate pretreated for 10 mins before substrate addition measured after 1 hr
[7] = Oral bioavailability in Sprague-Dawley rat at 30 mg/kg; assay type: ADME, organism-based; conditions: in vivo
[8] = Oral bioavailability in Sprague-Dawley rat at 3 mg/kg; assay type: ADME, organism-based; conditions: in vivo

Voltage-gated inwardly rectifying potassium channel KCNH2, sequence (Q12809 whole entry): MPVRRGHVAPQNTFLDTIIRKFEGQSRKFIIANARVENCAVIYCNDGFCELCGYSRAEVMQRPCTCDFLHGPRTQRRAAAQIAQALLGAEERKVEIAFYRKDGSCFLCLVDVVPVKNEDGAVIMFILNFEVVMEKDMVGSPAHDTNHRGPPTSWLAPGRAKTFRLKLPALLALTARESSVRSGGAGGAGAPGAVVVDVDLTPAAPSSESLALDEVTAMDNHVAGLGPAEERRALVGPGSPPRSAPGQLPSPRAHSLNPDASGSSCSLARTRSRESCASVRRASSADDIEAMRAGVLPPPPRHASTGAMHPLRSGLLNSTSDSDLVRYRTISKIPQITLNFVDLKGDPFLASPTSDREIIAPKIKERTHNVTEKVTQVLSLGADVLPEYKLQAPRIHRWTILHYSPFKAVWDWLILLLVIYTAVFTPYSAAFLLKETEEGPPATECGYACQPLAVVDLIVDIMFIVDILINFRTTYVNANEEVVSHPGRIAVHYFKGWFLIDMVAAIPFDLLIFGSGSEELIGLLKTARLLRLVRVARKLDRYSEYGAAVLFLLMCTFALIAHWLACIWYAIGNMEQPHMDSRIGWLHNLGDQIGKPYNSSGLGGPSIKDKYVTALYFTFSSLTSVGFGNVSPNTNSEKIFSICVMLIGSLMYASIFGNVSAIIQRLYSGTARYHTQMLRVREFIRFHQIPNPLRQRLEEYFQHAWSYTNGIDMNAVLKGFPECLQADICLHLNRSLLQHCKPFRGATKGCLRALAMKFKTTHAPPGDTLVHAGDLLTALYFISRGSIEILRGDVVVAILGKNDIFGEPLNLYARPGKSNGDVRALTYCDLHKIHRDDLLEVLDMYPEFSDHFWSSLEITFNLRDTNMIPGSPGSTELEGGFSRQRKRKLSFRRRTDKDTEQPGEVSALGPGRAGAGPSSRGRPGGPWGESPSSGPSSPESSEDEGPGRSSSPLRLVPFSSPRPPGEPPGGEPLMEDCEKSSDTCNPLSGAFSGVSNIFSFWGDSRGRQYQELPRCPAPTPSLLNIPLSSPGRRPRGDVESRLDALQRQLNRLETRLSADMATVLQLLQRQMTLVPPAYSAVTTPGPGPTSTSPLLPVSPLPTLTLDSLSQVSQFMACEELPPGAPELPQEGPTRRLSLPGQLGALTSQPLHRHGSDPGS
T1 sequence (P08684 whole entry): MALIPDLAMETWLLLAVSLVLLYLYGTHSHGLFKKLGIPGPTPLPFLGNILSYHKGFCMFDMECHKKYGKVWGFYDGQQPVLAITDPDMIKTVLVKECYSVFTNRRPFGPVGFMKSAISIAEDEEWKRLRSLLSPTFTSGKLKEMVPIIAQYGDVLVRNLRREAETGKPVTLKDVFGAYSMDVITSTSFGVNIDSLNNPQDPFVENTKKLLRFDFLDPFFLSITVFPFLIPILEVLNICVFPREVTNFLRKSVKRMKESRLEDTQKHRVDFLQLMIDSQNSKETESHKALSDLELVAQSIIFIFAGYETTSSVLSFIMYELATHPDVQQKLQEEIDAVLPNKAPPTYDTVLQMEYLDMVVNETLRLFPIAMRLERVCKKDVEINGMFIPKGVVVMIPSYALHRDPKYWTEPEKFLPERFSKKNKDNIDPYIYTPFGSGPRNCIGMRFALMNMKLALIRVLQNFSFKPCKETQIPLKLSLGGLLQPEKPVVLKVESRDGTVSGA

activity % at 10 µM (CYP3A4 [2]) [%] | inhibition at 10 µM (CYP3A4 [3]) [%] | bioavailability [4] [%] | IC50 (Renin [5]) [nM] | IC50 (Renin [6]) [nM] | bioavailability [7] [%] | bioavailability [8] [%] | Compound | Ki [1] [nM]
9 | 27 | 27 |  |  |  |  | COCCCc1cc(CN(C(=O)[C@H]2CNCC[C@@H]2c2ccc(OCCOc3c(Cl)cc(C)cc3Cl)cc2)C2CC2)cc(OCCOC)c1 | 800
33 | 0 |  | 150 | 580 |  |  | COCCCc1cc(CN(C(=O)[C@H]2CNCC[C@@H]2c2ccccc2)C2CC2)cc(OCCOC)c1 | 7200
75 | 9 | 61 | 45 | 140 |  |  | COCCCc1cc(CN(C(=O)[C@H]2CNCC[C@@H]2c2cccnc2)C2CC2)cc(OCCOC)c1 | > 29000
78 | 0 | 3 |  |  |  |  | COCCCc1cc(CN(C(=O)[C@H]2CNCC[C@@H]2c2ccn(C)c(=O)c2)C2CC2)cc(OCCOC)c1 | > 29000
70 | 5 | 1 | 200 | 460 |  |  | CCn1ccc([C@H]2CCNC[C@@H]2C(=O)N(Cc2cc(CCCOC)cc(OCCOC)c2)C2CC2)cc1=O | > 29000
41 | 0 | 0 | 25 | 80 |  |  | COCCCc1cc(CN(C(=O)[C@H]2CNCC[C@@H]2c2cc(=O)n(C)c(C)c2C)C2CC2)cc(OCCOC)c1 | > 29000
100 | 5 | 1 | 13 | 39 |  |  | COCCCc1cc(CN(C(=O)[C@H]2CNCC[C@@H]2c2cc(=O)n(C)c3ccccc23)C2CC2)cc(OCCOC)c1 | 28000
 | 4 | 20 | 2 | 8 |  |  | COCCCc1cc(CN(C(=O)[C@H]2CNCC[C@@H]2c2cc(=O)n(C)c3cc(Cl)ccc23)C2CC2)cc(OCCOC)c1 | 
61 | 37 | 23 | 20 | 42 |  |  | Cn1ccc([C@H]2CCNC[C@@H]2C(=O)N(Cc2cccc(Cl)c2Cl)C2CC2)cc1=O | 13000
 | 29 | 14 | 8 | 25 |  |  | COCCCc1ccc(Cl)c(CN(C(=O)[C@H]2CNCC[C@@H]2c2ccn(C)c(=O)c2)C2CC2)c1 | 
23 | 1 |  | 3 | 6.5 | 28 |  | COCCCc1cc(Cl)cc(CN(C(=O)[C@H]2CNCC[C@@H]2c2ccn(C)c(=O)c2)C2CC2)c1 | 7600
68 | 23 | 18 | 0.6 | 2.2 |  |  | COCCc1cc(Cl)c(Cl)c(CN(C(=O)[C@H]2CNCC[C@@H]2c2ccn(C)c(=O)c2)C2CC2)c1 | 11000
55 | 20 | 7 | 4.9 | 10 |  |  | Cn1ccc([C@H]2CCNC[C@@H]2C(=O)N(Cc2cc(CCCC#N)cc(Cl)c2Cl)C2CC2)cc1=O | 8400
52 | 15 | 8 | 8.5 | 17 |  |  | Cn1ccc([C@H]2CCNC[C@@H]2C(=O)N(Cc2cc(CCC#N)cc(Cl)c2Cl)C2CC2)cc1=O | 17000
97 | 0 | 0 | 4.5 | 9 |  |  | CC(=O)NCCc1cc(Cl)c(Cl)c(CN(C(=O)[C@H]2CNCC[C@@H]2c2ccn(C)c(=O)c2)C2CC2)c1 | > 29000
45 | 56 | 1 | 61 | 210 |  |  | COC(=O)NCCc1cc(Cl)c(Cl)c(CN(C(=O)[C@H]2CNCC[C@@H]2c2ccn(C)c(=O)c2)C2CC2)c1 | 15000

activity % at 10 µM (CYP3A4 [2]) [%] | inhibition at 10 µM (CYP3A4 [3]) [%] | bioavailability [4] [%] | IC50 (Renin [5]) [nM] | IC50 (Renin [6]) [nM] | bioavailability [7] [%] | bioavailability [8] [%] | Compound | Ki [1] [nM]
71 | 0 | 1 | 7.1 | 26 |  |  | COCCNc1cc(Cl)c(Cl)c(CN(C(=O)[C@H]2CNCC[C@@H]2c2ccn(C)c(=O)c2)C2CC2)c1 | 18000
 | 15 |  | 0.6 | 1 | 7 |  | COCCCc1cc(C)c(C)c(CN(C(=O)[C@H]2CNCC[C@@H]2c2ccn(C)c(=O)c2)C2CC2)c1 | 
15 | 45 | 15 | 1.7 | 3.5 |  |  | COCCCc1cc(Br)cc(CN(C(=O)[C@H]2CNCC[C@@H]2c2ccn(C)c(=O)c2)C2CC2)c1 | 
23 | 0 | 8 | 18 | 81 |  |  | COCCCc1cc(CN(C(=O)[C@H]2CNCC[C@@H]2c2ccn(C)c(=O)c2)C2CC2)cc(-c2ccccc2)c1 | 
54 | 34 | 4 | 0.4 | 1.4 |  |  | COCCCc1cc(CN(C(=O)[C@H]2CNCC[C@@H]2c2ccn(C)c(=O)c2)C2CC2)c2ccccc2c1 | 17000
95 | 13 | 1 | 1.4 | 3 |  |  | COCCCc1cc(CN(C(=O)[C@H]2CNCC[C@@H]2c2ccn(C)c(=O)c2)C2CC2)c2ccccc2n1 | > 29000
85 | 16 |  | 0.8 | 2.2 | 2 |  | COCCCc1cc(CN(C(=O)[C@H]2CNCC[C@@H]2c2ccn(C)c(=O)c2)C2CC2)c2ncccc2c1 | 27000
41 | 0 |  | 0.32 | 0.87 | 8 |  | COCCCn1cc(CN(C(=O)[C@H]2CNCC[C@@H]2c2ccn(C)c(=O)c2)C2CC2)c2c(F)cccc21 | > 29000
48 | 19 |  | 0.12 | 0.64 | 22 |  | COCCCn1cc(CN(C(=O)[C@H]2CNCC[C@@H]2c2ccn(C)c(=O)c2)C2CC2)c2c(Cl)cccc21 | 23000
63 | 48 |  | 0.07 | 0.57 |  | 3 | COCCCn1cc(CN(C(=O)[C@H]2CNCC[C@@H]2c2ccn(C)c(=O)c2)C2CC2)c2c(Br)cccc21 | 11000
74 | 0 |  | 12 | 8.4 |  | 0 | Cn1ccc([C@H]2CCNC[C@@H]2C(=O)N(Cc2c[nH]c3cccc(F)c23)C2CC2)cc1=O | > 29000
19 | 43 |  | 0.02 | 0.62 |  | 16 | Cn1ccc([C@H]2CCNC[C@@H]2C(=O)N(Cc2cn(Cc3ccccc3)c3cccc(F)c23)C2CC2)cc1=O | 
18 | 39 |  | 0.06 | 0.63 | 30 |  | Cn1ccc([C@H]2CCNC[C@@H]2C(=O)N(Cc2cn(Cc3cccc(F)c3)c3cccc(F)c23)C2CC2)cc1=O | 1200
16 | 70 |  | 0.05 | 0.48 | 17 |  | Cn1ccc([C@H]2CCNC[C@@H]2C(=O)N(Cc2cn(Cc3ccc(F)cc3)c3cccc(F)c23)C2CC2)cc1=O | 750
61 | 44 |  | 0.88 | 2 |  | 0 | Cn1ccc([C@H]2CCNC[C@@H]2C(=O)N(Cc2cn(Cc3cccnc3)c3cccc(F)c23)C2CC2)cc1=O | 12000
44 | 29 |  | 0.24 | 0.53 |  | 0 | Cn1ccc([C@H]2CCNC[C@@H]2C(=O)N(Cc2cn(Cc3ccncc3)c3cccc(F)c23)C2CC2)cc1=O | 15000
